EC50 and ED50 data for 34 compounds are collected here from ChEMBL document CHEMBL1122683, “Histamine H2 receptor antagonists. 1. Synthesis of N-cyano and N-carbamoyl amidine derivatives and their biological activities” (1984).

By ED50 is commonly meant the dose at which the effect has come halfway, by size or by number of responders. Read a high ED50 as weaker potency.

One experiment is filed under the species Cavia porcellus. Kind of experiment: Dose representing 50% inhibition of positive chronotropic response to histamine in guinea pig atrium (5 x 10e -6M). Format: functional. Conditions: Cardiac atrium, read-out: ED50 (the source's name). The procedure, abridged: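 Isolated right atria from guinea pig, three to four preparations per compound. Test agent added 10 min ahead of histamine (5 × 10⁻⁶ M). Read-out is inhibition of the histamine-induced rise in atrial rate. Percent inhibition plotted against log concentration, and the 50%-inhibiting dose read from that curve; means ± SE.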

For the next experiment, the system named is Canis familiaris. Kind of experiment: Reduction in acid response to histamine(160 ug/kg/h i.v.) in anesthetized dogs with acute gastric fistula. The class given is functional. Conditions: Canis lupus familiaris, Stomach, iv. The procedure, abridged: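 Mongrel dogs of 8–10 kg, fasted 24 h and anesthetized with pentobarbital 30 mg/kg i.v. Pylorus and esophagus ligated, with a stainless steel cannula in the stomach. Histamine infused at 160 μg/(kg h), drugs given i.v., gastric juice collected every 15 min. Inhibition taken from predrug minus minimum acid output (within 45 min). ED50 from a semilog dose-response plot.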

Turning to `N#CNC(=N)CCSCc1ccc(CN2CCCCC2)o1`, in the experiment listed under Cavia porcellus, the EC50 was 35 µM. For `CC(=N)Nc1nc(CSCCC(=N)NC#N)cs1`, in the experiment filed under Cavia porcellus, the EC50 turned out to be 9.1 µM. The same measure, in the same setting: the same measure for `N#CNC(=N)CCSCc1noc(NC(=N)N)n1`: greater than 100 µM.

Compound `CN(C)Cc1ccc(CSCCC(=N)NC#N)s1` came in with an ED50 in the experiment on Canis familiaris of 4.4 mg/kg. The EC50 in the experiment listed under Cavia porcellus was 13 µM.

In the experiment with Canis familiaris, `CN(C)Cc1cccc(OCCCC(=N)NC#N)c1` displayed an ED50 of 9 mg/kg. Moreover, the EC50 in the experiment listed under Cavia porcellus was 20 µM. Regarding `NC(=O)CCSCc1csc(N=C(N)N)n1`, the EC50 in the experiment listed under Cavia porcellus is 1 µM. Turning to `N#CNC(=N)CCSCc1ccccn1`, the EC50 in the experiment listed under Cavia porcellus is greater than 100 µM. Turning to `C/N=C(/NC)Nc1nc(CSCCC(=N)NC#N)cs1`, the EC50 in the experiment filed under Cavia porcellus is greater than 100 µM. As to `C/N=C(/CCSCc1[nH]cnc1C)NC#N`, the EC50 in the experiment filed under Cavia porcellus is greater than 100 µM.

Consider `N#C/N=C(\N)CCSCc1csc(N)n1`, for which the EC50 in the experiment listed under Cavia porcellus was greater than 100 µM. With `N#CNC(=N)CCCOc1cccc(CN2CCCCC2)c1`, the ED50 with Canis familiaris turned out to be 2.3 mg/kg. The EC50 in the experiment listed under Cavia porcellus was found to be 4.7 µM. Take `N#CNC(=N)CCSCc1csc(NC(=N)N)n1`: in the experiment with Canis familiaris, the ED50 is 0.018 mg/kg. The EC50 in the experiment listed under Cavia porcellus worked out at 0.18 µM. Turning to `C/N=C(/N)Nc1nc(CSCCC(=N)NC#N)cs1`, the EC50 in the experiment filed under Cavia porcellus stood at 1.2 µM. On the same count and under the same terms, next, `Cc1[nH]cnc1CSCCC(=N)NC#N`: greater than 100 µM. As to `CN(C)Nc1nc(CSCCC(=N)NC#N)cs1`, the EC50 in the experiment filed under Cavia porcellus was greater than 100 µM. For the compound `N#CNC(=N)CCSCc1ccc(CN2CCOCC2)o1`, the EC50 in the experiment filed under Cavia porcellus is greater than 100 µM. Turning to `N#CNC(=N)CCCCc1csc(NC(=N)N)n1`, the 50% effective dose (ED50) in the experiment on Canis familiaris is 0.022 mg/kg. In the experiment filed under Cavia porcellus, the EC50 is 0.12 µM.

On to `N#CNC(=N)CCSCc1nc[nH]n1`, for which the EC50 in the experiment filed under Cavia porcellus is greater than 100 µM. In the experiment on Canis familiaris, `N#CNC(=N)CCCOc1cccc(CN2CCCC2)c1` yielded an ED50 of 3.5 mg/kg. For the same compound, in the experiment filed under Cavia porcellus, the EC50 was determined as 13 µM. For `CN(C)Cc1ccc(CSCCC(=N)NC#N)o1`, the ED50 in the experiment with Canis familiaris came out at 0.28 mg/kg. Besides, the EC50 in the experiment listed under Cavia porcellus turned out to be 2.1 µM.

As for `C/N=C(/CCSCc1ccc(CN(C)C)o1)NC#N`, the 50% effective dose (ED50) with Canis familiaris was greater than 10 mg/kg. Besides, the EC50 in the experiment listed under Cavia porcellus worked out at 170 µM.

Compound `C/N=C(/CCSCc1csc(N=C(N)N)n1)NC#N` came in with an ED50 in the experiment with Canis familiaris of 0.39 mg/kg. Moreover, the EC50 in the experiment filed under Cavia porcellus was found to be 0.98 µM. For the compound `C#CC/N=C(/CCSCc1nc[nH]c1C)NC#N`, the EC50 in the experiment listed under Cavia porcellus was greater than 100 µM. As to `Cc1[nH]cnc1CSCCC(=N)NC(N)=O.Cl.Cl`, in the experiment on Canis familiaris, the 50% effect level (ED50) was put at a dose of 0.22 mg/kg. Besides, the EC50 in the experiment listed under Cavia porcellus was 0.9 µM. For `CCc1[nH]cnc1CSCCC(=N)NC(N)=O.Cl.Cl` the same measures were 0.33 mg/kg and 2 µM. Regarding `N=C(N)Nc1nc(CSCCC(=N)NC(N)=O)no1`, the EC50 in the experiment listed under Cavia porcellus is 26 µM. As to `CC(=N)Nc1nc(CSCCC(=N)NC(N)=O)cs1`, in the experiment listed under Cavia porcellus, the EC50 was found to be 2.5 µM.

In the case of `C/N=C(/N)Nc1nc(CSCCC(=N)NC(N)=O)cs1.Cl.Cl`, the 50% effect level with Canis familiaris (ED50) was put at a dose of 0.046 mg/kg. For the same compound, the EC50 in the experiment listed under Cavia porcellus amounted to 0.32 µM. On to `N=C(CCSCc1[nH]cnc1C(F)(F)F)NC(N)=O`, for which the EC50 in the experiment listed under Cavia porcellus was greater than 100 µM. Compound `Cl.Cl.N=C(CCSCc1ccccn1)NC(N)=O` came in with an ED50 in the experiment on Canis familiaris of 2.5 mg/kg. For the same compound, the EC50 in the experiment listed under Cavia porcellus is 12 µM. In turn, `Cl.Cl.N=C(CCSCc1nc[nH]n1)NC(N)=O` showed an ED50 in the experiment with Canis familiaris of 6.9 mg/kg. Further, the EC50 in the experiment filed under Cavia porcellus came to 41 µM. `Cl.Cl.N=C(CCSCc1c[nH]cn1)NC(N)=O`: in the experiment on Canis familiaris, the 50% effect level (ED50) was put at a dose of 1.3 mg/kg. In addition, the EC50 in the experiment filed under Cavia porcellus worked out at 5.3 µM. For `Cl.Cl.N=C(N)Nc1nc(CSCCC(=N)NC(N)=O)cs1` the same measures were 0.0064 mg/kg and 0.074 µM. In the experiment with Canis familiaris, `CN/C(=N\CCSCc1nc[nH]c1C)NC#N` [CIMETIDINE] displayed an ED50 of 0.33 mg/kg. Also, the EC50 in the experiment listed under Cavia porcellus turned out to be 2.7 µM.
